In ChEMBL document CHEMBL5376016, “Synthesis of novel rapanone derivatives via organocatalytic reductive C-alkylation: biological evaluation of antioxidant properties, in vivo zebrafish embryo toxicity, and docking studies” (RSC Med Chem, 2024):
pIC50: −log10 of the molar value.

Tests used:
[1] = Antioxidant activity assessed as DPPH radical scavenging activity after 30 mins by spectrophotometric analysis; format: functional
Outline: (§1)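 Ascorbic acid was the reference standard. For DPPH, 0.2 mM DPPH in methanol was kept in the dark, mixed with compound at 5–160 µM (DMSO stock), and incubated 30 min in the dark at room temperature, then A517 was read. %RSA = (Ac−As)/Ac×100. Triplicate runs; IC50 taken from the plot of % scavenging versus concentration.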

[2] = Antioxidant activity assessed as DPPH radical scavenging activity after 30 mins by spectrophotometric analysis relative to control; format: functional; set-up: concentration or dose not given beside the values; outline: as §1
[3] = Antioxidant activity assessed as ABTS radical scavenging activity after 6 mins by spectrophotometric analysis relative to control; format: functional; set-up: concentration or dose not given beside the values
[4] = Antioxidant activity assessed as ABTS radical scavenging activity after 6 mins by spectrophotometric analysis; format: functional
[5] = Acute toxicity in zebrafish embryo assessed as survival rate at 96 hrs post fertilization relative to control; set-up: species or system Danio rerio; concentration or dose not given beside the values; details: in vivo
Outline: (§2)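 Lethality endpoints were coagulation and absence of heartbeat, checked by inverted microscope. Survival was compared with untreated embryos across three independent experiments; mean ± SD, ANOVA.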

[6] = Acute toxicity in zebrafish embryo assessed as hatching rate at 20 to 160 uM measured after 48 hrs post fertilization relative to control; set-up: species or system Danio rerio; details: in vivo, dose 20-160 µM
Outline: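 Controls were water and water with 0.5% DMSO. Incubation at 26.8 ± 1 °C, 20 embryos per well. Hatching scored over 0–96 hpf under an inverted microscope. Triplicate, three independent experiments; mean ± SD; ANOVA.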

[7] = Acute toxicity in zebrafish embryo assessed as morphological changes at upto 160 uM measured after 48 hrs post fertilization relative to control; set-up: species or system Danio rerio; details: in vivo
Outline: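 Wild-type Danio rerio embryos were exposed in milli-Q water with compound dissolved in DMSO (≤0.25 v/v final). Controls were milli-Q water and water with DMSO. Embryos were held at 26.8 ± 1 °C and scored by inverted microscope at 24–96 hpf, after exposure at 160 µM, for bent spine, yolk sac edema, pericardial edema, short tail and bent tail.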

[8] = Acute toxicity in zebrafish embryo assessed as survival rate at 20 uM measured after 96 hrs post fertilization relative to control; set-up: species or system Danio rerio; details: in vivo; outline: as §2
[9] = Acute toxicity in zebrafish embryo assessed as survival rate at 160 uM measured after 96 hrs post fertilization relative to control; set-up: species or system Danio rerio; details: in vivo; outline: as §2

Compound	pIC50 [1]	Activity [2]	Activity [3]	pIC50 [4]	survival at 96 h ([5]; read-out: Survival)	Activity [6]	Activity [7]	survival at 96 h ([5]; read-out: Activity)	survival at 96 h, 20 µM [8]	survival at 96 h, 160 µM [9]
CCCCCCCCCCCC1=C(O)C(=O)C(Cc2ccc(C#N)cc2)=C(O)C1=O	5.34	50.3%	52.1%	5.29	> 90%	51.33%	Non-Toxic	–	–	–
CCCCCCCCCCCC1=C(O)C(=O)C(Cc2ccccc2C)=C(O)C1=O	5.60	80%	80.2%	5.69	–	75.66%	Non-Toxic	70%	52%	70%
CCCCCCCCCCCC1=C(O)C(=O)C(Cc2ccccc2F)=C(O)C1=O	5.34	50.3%	52.1%	5.26	> 90%	51.33%	Non-Toxic	–	–	–
C#Cc1ccccc1CC1=C(O)C(=O)C(CCCCCCCCCCC)=C(O)C1=O	5.31	50.3%	52.1%	5.30	> 90%	51.33%	Non-Toxic	–	–	–
CCCCCCCCCCCC1=C(O)C(=O)C(Cc2ccc(N(C)C)cc2)=C(O)C1=O	5.47	71.1%	75.1%	5.54	–	75.66%	Non-Toxic	70%	52%	70%
CCCCCCCCCCCC1=C(O)C(=O)C(Cc2c(OC)cc(OC)cc2OC)=C(O)C1=O	5.51	71.1%	80.2%	5.59	–	75.66%	Non-Toxic	70%	52%	70%
CCCCCCCCCCCC1=C(O)C(=O)C(Cc2ccccc2[N+](=O)[O-])=C(O)C1=O	5.32	50.3%	52.1%	5.27	> 90%	51.33%	Non-Toxic	–	–	–
CCCCCCCCCCCC1=C(O)C(=O)C(Cc2ccc(C(C)C)cc2)=C(O)C1=O	5.72	86%	87.2%	5.72	–	75.66%	Non-Toxic	70%	52%	70%
CCCCCCCCCCCC1=C(O)C(=O)C(Cc2cc(Cl)ccc2Cl)=C(O)C1=O	5.33	50.3%	52.1%	5.27	> 90%	51.33%	Non-Toxic	–	–	–
CCCCCCCCCCCC1=C(O)C(=O)C(CC(C)C)=C(O)C1=O	5.61	80%	80.2%	–	–	75.66%	Non-Toxic	70%	52%	70%
CCCCCCCCCCCC1=C(O)C(=O)C(Cc2ccc(Cl)cc2)=C(O)C1=O	5.31	50.3%	52.1%	5.30	> 90%	51.33%	Non-Toxic	–	–	–
CCCCCCCCCCCC1=C(O)C(=O)C(Cc2ccccc2O)=C(O)C1=O	5.52	71.1%	75.1%	5.54	–	75.66%	Non-Toxic	70%	52%	70%
O=C1O[C@H]([C@@H](O)CO)C(O)=C1O [ASCORBIC ACID]	5.73	90.2%	91.1%	5.85	–	–	–	–	–	–
CCCCCCCCCCCC1=C(O)C(=O)C(CCCl)=C(O)C1=O	5.34	50.3%	52.1%	5.36	> 90%	51.33%	Non-Toxic	–	–	–
CCCCCCCCCCCC1=C(O)C(=O)C(Cc2c(Cl)cccc2Cl)=C(O)C1=O	5.31	50.3%	52.1%	5.28	> 90%	51.33%	Non-Toxic	–	–	–
CCCCCCCCCCCC1=C(O)C(=O)C(Cc2ccccc2C#N)=C(O)C1=O	5.35	50.3%	52.1%	5.30	> 90%	51.33%	Non-Toxic	–	–	–
CCCCCCCCCCCC1=C(O)C(=O)C(Cc2ccccc2)=C(O)C1=O	5.50	71.1%	80.2%	5.57	–	75.66%	Non-Toxic	70%	52%	70%
CCCCCCCCCCCC1=C(O)C(=O)C(Cc2ccc(O)cc2)=C(O)C1=O	5.55	80%	75.1%	5.57	–	75.66%	Non-Toxic	70%	52%	70%
CCCCCCCCCCCC1=C(O)C(=O)C(Cc2ccc(F)cc2)=C(O)C1=O	5.33	50.3%	52.1%	5.28	> 90%	51.33%	Non-Toxic	–	–	–
CCCCCCCCCCCC1=C(O)C(=O)C(Cc2ccc(Cl)cc2Cl)=C(O)C1=O	5.32	50.3%	52.1%	5.35	> 90%	51.33%	Non-Toxic	–	–	–
CCCCCCCCCCCC1=C(O)C(=O)C(Cc2ccc(Br)cc2)=C(O)C1=O	5.34	50.3%	52.1%	5.29	> 90%	51.33%	Non-Toxic	–	–	–
CCCCCCCCCCCC1=C(O)C(=O)C(Cc2ccc(Cl)c(Cl)c2)=C(O)C1=O	5.31	50.3%	52.1%	5.29	> 90%	51.33%	Non-Toxic	–	–	–
CCCCCCCCCCCC1=C(O)C(=O)C(Cc2ccc(C)cc2)=C(O)C1=O	5.74	89.4%	90.3%	5.74	–	75.66%	Non-Toxic	70%	52%	70%
CCCCCCCCCCCC1=C(O)C(=O)C(Cc2cccc([N+](=O)[O-])c2)=C(O)C1=O	5.32	50.3%	52.1%	5.27	> 90%	51.33%	Non-Toxic	–	–	–
CCCCCCCCCCCC1=C(O)C(=O)C(Cc2ccccc2Br)=C(O)C1=O	5.34	50.3%	52.1%	5.26	> 90%	51.33%	Non-Toxic	–	–	–
CCCCCCCCCCCC1=C(O)C(=O)C(Cc2ccc(OC)cc2)=C(O)C1=O	5.50	71.1%	80.2%	5.57	–	75.66%	Non-Toxic	70%	52%	70%
CCCCCCCCCCCC1=C(O)C(=O)C(Cc2cc(OC)c(OC)c(OC)c2)=C(O)C1=O	5.53	80%	80.2%	5.61	–	75.66%	Non-Toxic	70%	52%	70%
CCCCCCCCCCCC1=C(O)C(=O)C(CC)=C(O)C1=O	5.58	80%	80.2%	5.61	–	75.66%	Non-Toxic	70%	52%	70%
CCCCCCCCCCCC1=C(O)C(=O)C(Cc2ccc([N+](=O)[O-])cc2)=C(O)C1=O	5.31	50.3%	52.1%	5.28	> 90%	51.33%	Non-Toxic	–	–	–
